According to ChEMBL document CHEMBL1155387, “Substituted fused bicyclic pyrrolizinones as potent, orally bioavailable hNK1 antagonists” (Bioorg Med Chem Lett, 2010):
Values joined by “and” are separate entries in the source; they are usually repeats but may differ in a detail not shown here. Equal entries are not always repeated.

How the values were obtained:
Substance-P receptor [1] = target: T1, Substance-P receptor (Homo sapiens, UniProt P25103); assay: Displacement of [125I]substance P from human NK1 receptor expressed in CHO cells; assay type: cell-based
T1 sequence (P25103 whole entry): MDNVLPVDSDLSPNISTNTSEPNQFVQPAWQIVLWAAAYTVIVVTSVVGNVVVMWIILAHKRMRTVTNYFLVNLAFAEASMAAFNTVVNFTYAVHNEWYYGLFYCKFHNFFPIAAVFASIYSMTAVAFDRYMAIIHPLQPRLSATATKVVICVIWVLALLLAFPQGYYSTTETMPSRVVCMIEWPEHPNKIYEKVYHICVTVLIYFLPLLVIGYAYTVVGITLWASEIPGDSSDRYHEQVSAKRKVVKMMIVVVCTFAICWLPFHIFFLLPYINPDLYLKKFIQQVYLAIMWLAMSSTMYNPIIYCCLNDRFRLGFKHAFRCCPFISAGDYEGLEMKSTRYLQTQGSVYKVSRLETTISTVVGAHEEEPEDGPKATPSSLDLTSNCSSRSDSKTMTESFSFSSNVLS
Outline: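 Competition binding: [125I]-labelled substance P displaced from cloned human NK1 receptor expressed in CHO cells; IC50 reported as mean of n = 3.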

Substance-P receptor [2] = target: T1, Substance-P receptor; assay: Displacement of [125I]substance P from human NK1 receptor expressed in CHO cells in the presence of 50 percent human serum; assay type: cell-based
[3] = Displacement of diltiazem […] from calcium channel
Outline: (§1)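 Ion-channel binding assay; IC50 values calculated for sodium channel and for calcium channel (diltiazem site).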

Substance-P receptor [4] = target: T1, Substance-P receptor; assay: Antagonist activity at human NK1 receptor expressed in CHO cells assessed as inhibition of substance P-induced inositol phosphate generation at 100 nM; assay type: functional, cell-based
[5] = Inhibition of sodium channel; outline: as §1
Gerbillinae [6] = assay: Inhibition of GR-73632-induced foot tapping in gerbils at 1 mg/kg, iv after 1 hr; assay type: functional
Outline: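 Gerbils given 1 mg/kg iv; GR73632-induced foot tapping challenged 1 h after dosing; inhibition of tapping scored.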

Gerbillinae [7] = assay: Inhibition of GR-73632-induced foot tapping in gerbils at 3 mg/kg, iv after 24 hrs; assay type: functional; conditions: for inhibition in vivo at 3 mg/kg: Gerbillinae, iv, 24 h; for inhibition (INH): 3 mg/kg
Outline: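 Gerbils dosed iv at 3 mg/kg; foot tapping induced by NK1 agonist GR73632 evaluated 24 h post-dose; percent inhibition of the tapping response.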

[8] = Volume of distribution in rat; assay type: ADME, organism-based; conditions: in vivo
Gerbillinae [9] = assay: Inhibition of GR-73632-induced foot taping in iv dosed gerbils after 1 hr; assay type: functional; conditions: read-out: ID50 (the source's name)
[10] = Stability in human microsomes assessed as compound remaining after 60 mins; assay type: ADME, Microsome; conditions: read-out: Stability
[11] = Stability in rhesus monkey microsomes assessed as compound remaining after 60 mins; assay type: ADME, Macaca mulatta, Microsome; conditions: read-out: Stability
Cytochrome P450 2C9 = Cytochrome P450 2C9 (Homo sapiens, UniProt P11712); assay: Inhibition of CYP2C9; assay type: ADME
Sequence of Cytochrome P450 2C9 (P11712 whole entry): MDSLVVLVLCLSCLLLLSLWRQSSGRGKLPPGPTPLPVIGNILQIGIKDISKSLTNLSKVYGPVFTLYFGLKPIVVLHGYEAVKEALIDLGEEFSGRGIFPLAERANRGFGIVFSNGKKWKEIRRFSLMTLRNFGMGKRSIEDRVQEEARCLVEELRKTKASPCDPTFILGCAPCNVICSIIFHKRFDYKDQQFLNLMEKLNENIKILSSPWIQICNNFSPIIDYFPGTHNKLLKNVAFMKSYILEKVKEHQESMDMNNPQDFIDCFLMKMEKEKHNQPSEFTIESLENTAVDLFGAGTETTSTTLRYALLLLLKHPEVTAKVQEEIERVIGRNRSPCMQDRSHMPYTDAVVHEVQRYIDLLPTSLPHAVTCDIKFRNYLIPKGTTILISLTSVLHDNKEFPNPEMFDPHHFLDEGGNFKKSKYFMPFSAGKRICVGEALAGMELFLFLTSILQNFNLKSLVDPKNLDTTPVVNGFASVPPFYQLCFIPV

[12] = Oral bioavailability in rat; assay type: ADME, organism-based; conditions: in vivo
[13] = Stability in rat microsomes assessed as compound remaining after 60 mins; assay type: ADME, Microsome; conditions: read-out: Stability
Gerbillinae [14] = assay: Inhibition of GR-73632-induced foot taping in iv dosed gerbils after 24 hrs; assay type: functional; conditions: read-out: ID50 (the source's name)
[15] = Half life in rat; assay type: ADME, organism-based; conditions: in vivo
[16] = Stability in dog microsomes assessed as compound remaining after 60 mins; assay type: ADME, Canis lupus familiaris, Microsome; conditions: read-out: Stability
Cytochrome P450 3A4 = Cytochrome P450 3A4 (Homo sapiens, UniProt P08684); assay: Inhibition of CYP3A4; assay type: ADME
Sequence of Cytochrome P450 3A4 (P08684 whole entry): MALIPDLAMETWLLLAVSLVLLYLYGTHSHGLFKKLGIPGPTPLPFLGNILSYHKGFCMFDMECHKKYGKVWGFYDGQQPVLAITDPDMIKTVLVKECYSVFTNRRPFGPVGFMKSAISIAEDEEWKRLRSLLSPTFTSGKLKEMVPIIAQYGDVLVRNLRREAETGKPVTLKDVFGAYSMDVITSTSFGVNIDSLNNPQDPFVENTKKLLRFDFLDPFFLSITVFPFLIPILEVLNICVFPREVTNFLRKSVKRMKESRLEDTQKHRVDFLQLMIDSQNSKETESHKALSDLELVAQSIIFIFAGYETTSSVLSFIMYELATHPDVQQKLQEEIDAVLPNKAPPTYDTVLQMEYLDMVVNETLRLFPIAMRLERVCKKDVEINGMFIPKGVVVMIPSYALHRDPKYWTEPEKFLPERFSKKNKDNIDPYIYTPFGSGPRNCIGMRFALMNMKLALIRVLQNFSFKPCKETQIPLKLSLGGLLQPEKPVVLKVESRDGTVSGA

Cytochrome P450 2D6 = Cytochrome P450 2D6 (Homo sapiens, UniProt P10635); assay: Inhibition of CYP2D6; assay type: ADME
Sequence of Cytochrome P450 2D6 (P10635 whole entry): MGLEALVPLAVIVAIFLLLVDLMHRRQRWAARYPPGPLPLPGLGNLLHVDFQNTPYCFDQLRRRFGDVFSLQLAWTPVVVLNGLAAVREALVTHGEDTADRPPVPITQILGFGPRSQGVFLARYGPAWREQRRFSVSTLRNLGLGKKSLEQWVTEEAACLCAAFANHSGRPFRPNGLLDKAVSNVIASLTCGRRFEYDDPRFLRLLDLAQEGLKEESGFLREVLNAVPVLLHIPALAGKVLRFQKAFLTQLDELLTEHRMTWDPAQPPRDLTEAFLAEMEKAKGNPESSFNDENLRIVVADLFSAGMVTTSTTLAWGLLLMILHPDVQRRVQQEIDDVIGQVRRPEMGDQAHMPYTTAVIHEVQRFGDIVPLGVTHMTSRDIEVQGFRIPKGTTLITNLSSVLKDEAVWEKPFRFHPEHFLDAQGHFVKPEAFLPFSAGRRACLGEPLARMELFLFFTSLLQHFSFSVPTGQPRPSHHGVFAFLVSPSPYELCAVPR

[17] = Ratio of drug level in brain to plasma in rat at 1 mg/kg, iv after 4 hrs; assay type: ADME, organism-based; design: dose 1 mg/kg, route intravenous; conditions: brain and plasma
[18] = Plasma clearance in rat; assay type: ADME, organism-based

Structure (SMILES)	IC50 (Substance-P receptor [1])	IC50 (Substance-P receptor [2])	IC50 [3]	inhibition of substance P-induced inositol phosphate generation (Substance-P receptor [4])	IC50 [5]	further results
C[C@@H](O[C@H]1CN2C(=O)CC(n3cnnc3)[C@H]2[C@@H]1c1ccc(F)cc1)c1cc(C(F)(F)F)cc(C(F)(F)F)c1 (some centres undefined)	0.07 nM	0.83 nM	> 10000 nM	52%	7820 nM	inhibition in vivo at 1 mg/kg (Gerbillinae [6]): 0%
C[C@@H](O[C@H]1CN2C(=O)CC(C)(N)[C@H]2[C@@H]1c1ccc(F)cc1)c1cc(C(F)(F)F)cc(C(F)(F)F)c1 (some centres undefined)	0.08 nM	0.42 nM	767 nM	45%	1400 nM	inhibition in vivo at 3 mg/kg (Gerbillinae [7]): 100%
C[C@@H](O[C@H]1CN2C(=O)CC(O)[C@H]2[C@@H]1c1ccc(F)cc1)c1cc(C(F)(F)F)cc(C(F)(F)F)c1 (single isomer, unassigned; 18a) [listing 1 of 2 here]	–	–	–	65%	–	–
C[C@@H](O[C@H]1CN2C(=O)CC(O)[C@H]2[C@@H]1c1ccc(F)cc1)c1cc(C(F)(F)F)cc(C(F)(F)F)c1 (single isomer, unassigned; 18b) [listing 1 of 2 here]	0.07 nM	2.7 nM	–	–	–	–
C[C@@H](O[C@H]1CN2C(=O)CC(C)(O)[C@H]2[C@@H]1c1ccc(F)cc1)c1cc(C(F)(F)F)cc(C(F)(F)F)c1 (stereo in doubt; 20b) [listing 1 of 2 here]	–	–	–	57%	–	–
C[C@@H](O[C@H]1CN2C(=O)CC(O)[C@H]2[C@@H]1c1ccc(F)cc1)c1cc(C(F)(F)F)cc(C(F)(F)F)c1 (single isomer, unassigned; 18b) [listing 2 of 2 here]	–	–	–	79%	–	–
C[C@@H](O[C@H]1CN2C(=O)CC(O)[C@H]2[C@@H]1c1ccc(F)cc1)c1cc(C(F)(F)F)cc(C(F)(F)F)c1 (single isomer, unassigned; 18a) [listing 2 of 2 here]	0.08 nM	2.1 nM	2380 nM	–	1990 nM	inhibition in vivo at 3 mg/kg (Gerbillinae [7]): 100%
C[C@@H](O[C@H]1CN2C(=O)CC(N)[C@H]2[C@@H]1c1ccc(F)cc1)c1cc(C(F)(F)F)cc(C(F)(F)F)c1 (stereo in doubt; 15b) [listing 1 of 2 here]	–	–	–	87% and 63%	–	–
C[C@@H](O[C@H]1CN2C(=O)CC(N)[C@H]2[C@@H]1c1ccc(F)cc1)c1cc(C(F)(F)F)cc(C(F)(F)F)c1 (stereo in doubt; 15a) [listing 1 of 2 here]	0.09 nM	0.6 nM	1880 nM	–	7720 nM	Vd [8]: 5.9 L/kg; ED50 (Gerbillinae [9]): 0.88 mg/kg; remaining at 1 h [10]: 66%; remaining at 1 h [11]: 91%; Activity (Cytochrome P450 2C9): 45 µM; bioavailability [12]: 78%; remaining at 1 h [13]: 85%; inhibition in vivo at 3 mg/kg (Gerbillinae [7]): 100%; ED50 (Gerbillinae [14]): 0.92 mg/kg; half-life [15]: 7.7 h; remaining at 1 h [16]: 89%; Activity (Cytochrome P450 3A4): > 100 µM; Activity (Cytochrome P450 2D6): 66 µM; Kp at 4 h [17]: 1.4; clearance [18]: 8.9 mL/min/kg
C[C@@H](O[C@H]1CN2C(=O)CC(C)(O)[C@H]2[C@@H]1c1ccc(F)cc1)c1cc(C(F)(F)F)cc(C(F)(F)F)c1 (stereo in doubt; 20a) [listing 1 of 2 here]	–	–	–	28%	–	–
C[C@@H](O[C@H]1CN2C(=O)CC(N)[C@H]2[C@@H]1c1ccc(F)cc1)c1cc(C(F)(F)F)cc(C(F)(F)F)c1 (stereo in doubt; 15b) [listing 2 of 2 here]	0.08 nM and 0.11 nM	0.77 nM and 1.8 nM	1560 nM and 1360 nM	–	4980 nM and 558 nM	–
C[C@@H](O[C@H]1CN2C(=O)CC(C)(O)[C@H]2[C@@H]1c1ccc(F)cc1)c1cc(C(F)(F)F)cc(C(F)(F)F)c1 (stereo in doubt; 20b) [listing 2 of 2 here]	0.06 nM	2.6 nM	–	–	–	–
C[C@@H](O[C@H]1CN2C(=O)CC(C)(O)[C@H]2[C@@H]1c1ccc(F)cc1)c1cc(C(F)(F)F)cc(C(F)(F)F)c1 (stereo in doubt; 20a) [listing 2 of 2 here]	0.07 nM	1.1 nM	2210 nM	–	2210 nM	inhibition in vivo at 3 mg/kg (Gerbillinae [7]): 96%

Second part, led by results:

IC50 (Substance-P receptor [1])	IC50 (Substance-P receptor [2])	IC50 [3]	inhibition of substance P-induced inositol phosphate generation (Substance-P receptor [4])	IC50 [5]	Structure (SMILES)	further results
0.06 nM	0.38 nM	214 nM	–	239 nM	C[C@@H](O[C@H]1CN2C(=O)C(N)C[C@H]2[C@@H]1c1ccc(F)cc1)c1cc(C(F)(F)F)cc(C(F)(F)F)c1 (stereo in doubt; 3b) [listing 1 of 2 here]	inhibition (INH) (Gerbillinae [7]): 100%
0.04 nM	0.8 nM	2180 nM	–	3200 nM	C[C@@H](O[C@H]1CN2C(=O)C(C)(O)C[C@H]2[C@@H]1c1ccc(F)cc1)c1cc(C(F)(F)F)cc(C(F)(F)F)c1 (stereo in doubt; 5b) [listing 1 of 2 here]	inhibition (INH) (Gerbillinae [7]): 100%
–	–	–	70%	–	C[C@@H](O[C@H]1CN2C(=O)C(C)(O)C[C@H]2[C@@H]1c1ccc(F)cc1)c1cc(C(F)(F)F)cc(C(F)(F)F)c1 (single isomer, unassigned) [listing 1 of 2 here]	–
–	–	–	60%	–	C[C@@H](O[C@H]1CN2C(=O)C(O)C[C@H]2[C@@H]1c1ccc(F)cc1)c1cc(C(F)(F)F)cc(C(F)(F)F)c1 (stereo in doubt; 2b)	–
–	–	–	59%	–	C[C@@H](O[C@H]1CN2C(=O)C(N)C[C@H]2[C@@H]1c1ccc(F)cc1)c1cc(C(F)(F)F)cc(C(F)(F)F)c1 (stereo in doubt; 3b) [listing 2 of 2 here]	–
–	–	–	81%	–	C[C@@H](O[C@H]1CN2C(=O)C(n3cnnc3)C[C@H]2[C@@H]1c1ccc(F)cc1)c1cc(C(F)(F)F)cc(C(F)(F)F)c1 (stereo in doubt; 21a) [listing 1 of 2 here]	–
–	–	–	92%	–	C[C@@H](O[C@H]1CN2C(=O)C(N)C[C@H]2[C@@H]1c1ccc(F)cc1)c1cc(C(F)(F)F)cc(C(F)(F)F)c1 (stereo in doubt; 3a) [listing 1 of 2 here]	–
0.13 nM	1.83 nM	2390 nM	68%	2970 nM	C[C@@H](O[C@H]1CN2C(=O)CC(NCc3ccn[nH]3)[C@H]2[C@@H]1c1ccc(F)cc1)c1cc(C(F)(F)F)cc(C(F)(F)F)c1 (some centres undefined)	inhibition in vivo at 3 mg/kg (Gerbillinae [7]): 94%
–	–	–	45%	–	C[C@@H](O[C@H]1CN2C(=O)C(C)(O)C[C@H]2[C@@H]1c1ccc(F)cc1)c1cc(C(F)(F)F)cc(C(F)(F)F)c1 (stereo in doubt; 5b) [listing 2 of 2 here]	–
0.05 nM	1.8 nM	–	–	5320 nM	C[C@@H](O[C@H]1CN2C(=O)C(n3cnnc3)C[C@H]2[C@@H]1c1ccc(F)cc1)c1cc(C(F)(F)F)cc(C(F)(F)F)c1 (single isomer, unassigned) [listing 1 of 2 here]	inhibition in vivo at 1 mg/kg (Gerbillinae [6]): 0%
–	–	–	74%	–	C[C@@H](O[C@H]1CN2C(=O)C(n3cnnc3)C[C@H]2[C@@H]1c1ccc(F)cc1)c1cc(C(F)(F)F)cc(C(F)(F)F)c1 (single isomer, unassigned) [listing 2 of 2 here]	–
0.27 nM	2.1 nM	98 nM	–	2820 nM	C[C@@H](O[C@H]1CN2C(=O)C(N)C[C@H]2[C@@H]1c1ccc(F)cc1)c1cc(C(F)(F)F)cc(C(F)(F)F)c1 (stereo in doubt; 3a) [listing 2 of 2 here]	inhibition in vivo at 3 mg/kg (Gerbillinae [7]): 99%
–	–	–	90%	–	C[C@@H](O[C@H]1CN2C(=O)C(O)C[C@H]2[C@@H]1c1ccc(F)cc1)c1cc(C(F)(F)F)cc(C(F)(F)F)c1 (single isomer, unassigned) [listing 1 of 2 here]	–
0.06 nM	0.9 nM	598 nM	55%	1470 nM	C[C@@H](O[C@H]1CN2C(=O)C(NCc3ccn[nH]3)C[C@H]2[C@@H]1c1ccc(F)cc1)c1cc(C(F)(F)F)cc(C(F)(F)F)c1 (some centres undefined)	inhibition in vivo at 3 mg/kg (Gerbillinae [7]): 92%
0.09 nM	2.5 nM	1870 nM	–	4820 nM	C[C@@H](O[C@H]1CN2C(=O)C(C)(O)C[C@H]2[C@@H]1c1ccc(F)cc1)c1cc(C(F)(F)F)cc(C(F)(F)F)c1 (single isomer, unassigned) [listing 2 of 2 here]	inhibition in vivo at 3 mg/kg (Gerbillinae [7]): 98%
–	–	–	75%	–	C[C@@H](O[C@H]1CN2C(=O)CC(N)[C@H]2[C@@H]1c1ccc(F)cc1)c1cc(C(F)(F)F)cc(C(F)(F)F)c1 (stereo in doubt; 15a) [listing 2 of 2 here]	–
0.13 nM	1.4 nM	301 nM	40%	2410 nM	C[C@@H](O[C@H]1CN2C(=O)C(NCc3nn[nH]c3CN(C)C)C[C@H]2[C@@H]1c1ccc(F)cc1)c1cc(C(F)(F)F)cc(C(F)(F)F)c1 (some centres undefined)	inhibition in vivo at 1 mg/kg (Gerbillinae [6]): 88%
0.07 nM	1.9 nM	> 10000 nM	–	> 10000 nM	C[C@@H](O[C@H]1CN2C(=O)C(n3cnnc3)C[C@H]2[C@@H]1c1ccc(F)cc1)c1cc(C(F)(F)F)cc(C(F)(F)F)c1 (stereo in doubt; 21a) [listing 2 of 2 here]	–
0.14 nM	5.6 nM	8060 nM	–	5140 nM	C[C@@H](O[C@H]1CN2C(=O)C(O)C[C@H]2[C@@H]1c1ccc(F)cc1)c1cc(C(F)(F)F)cc(C(F)(F)F)c1 (single isomer, unassigned) [listing 2 of 2 here]	inhibition in vivo at 3 mg/kg (Gerbillinae [7]): 95%
